Assay results published in ChEMBL document CHEMBL4689842, “EUbOPEN Chemogenomics Library wave 1” (2021).

Legend:
Fibroblast = assay: Incucyte cell viability with human fibroblast; type: toxicity, cell-based; details: 10 µM, compound concentration 10 uM; note: filed as whole numbers so only -1 and 0 and 1 occur
HEK-293T = assay: Multiplex assay against HEK293T; type: toxicity, cell-based; details: human;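 for Population Tubulin-Different-Phenotype (%): share of the cells with healthy nuclei that show this phenotype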
Method in brief: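 Values for tubulin, mitochondrial-mass and membrane-permeability phenotypes are per cents of cells with healthy nuclei. These cells were identified by CellPathfinder machine-learning gating of live cells that had been stained at seeding with Hoechst33342, BioTracker Green Microtubule Cytoskeleton Dye, MitoTracker Red and Annexin V Alexa Fluor 680 and imaged on a CQ1 microscope at 37°C and 5% CO2 after compound addition. The gating first set Hoechst high-intensity objects apart from normal cells, then split normal cells into healthy, pyknosed or fragmented nuclei, and pyknosed cells into mitotic or apoptotic.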

[1] = 12 h, 1 µM, compound concentration 1 uM, replicate 1
[2] = 12 h, 1 µM, compound concentration 1 uM, replicate 2
[3] = 12 h, 10 µM, compound concentration 10 uM, replicate 1
[4] = 12 h, 10 µM, compound concentration 10 uM, replicate 2
[5] = 24 h, 1 µM, compound concentration 1 uM, replicate 1
[6] = 24 h, 1 µM, compound concentration 1 uM, replicate 2
[7] = 24 h, 10 µM, compound concentration 10 uM, replicate 1
[8] = 24 h, 10 µM, compound concentration 10 uM, replicate 2

CCOc1cc2ncc(C#N)c(Nc3ccc(OCc4cccc(F)c4)c(Cl)c3)c2cc1NC(=O)/C=C/CN(C)C [HKI-357]
Growth Rate (Fibroblast; 0 h, replicate number 1, timepoint 0 hours): 0 | Growth Rate (Fibroblast; 6 h, replicate number 1, timepoint 6 hours): 0 | Growth Rate (Fibroblast; 12 h, replicate number 1, timepoint 12 hours): 0 | Growth Rate (Fibroblast; 18 h, replicate number 1, timepoint 18 hours): 0 | Growth Rate (Fibroblast; 24 h, replicate number 1, timepoint 24 hours): 0 | Population Apoptotic (%) (HEK-293T; [1]): 18% | Population Fragmented Nuclei (%) (HEK-293T; [1]): 19% | Population Healthy Nuclei (%) (HEK-293T; [1]): 59% | Population Hoechst High Intensity Objects (%) (HEK-293T; [1]): 13% | Population Membrane Permeable-Phenotype (%) (HEK-293T; [1]): 4% | Population Mitochondria Different-Phenotype (%) (HEK-293T; [1]): 8% | Population Mitotic Cells (%) (HEK-293T; [1]): 81% | Population Normal (%) (HEK-293T; [1]): 86% | Population Pyknosed Nuclei (%) (HEK-293T; [1]): 21% | Population Tubulin-Different-Phenotype (%) (HEK-293T; [1]): 4% | Total Cell Count (HEK-293T; [1]): 555 | Population Apoptotic (%) (HEK-293T; [2]): 10% | Population Fragmented Nuclei (%) (HEK-293T; [2]): 7% | Population Healthy Nuclei (%) (HEK-293T; [2]): 87% | Population Hoechst High Intensity Objects (%) (HEK-293T; [2]): 1% | Population Membrane Permeable-Phenotype (%) (HEK-293T; [2]): 1% | Population Mitochondria Different-Phenotype (%) (HEK-293T; [2]): 10% | Population Mitotic Cells (%) (HEK-293T; [2]): 89% | Population Normal (%) (HEK-293T; [2]): 98% | Population Pyknosed Nuclei (%) (HEK-293T; [2]): 5% | Population Tubulin-Different-Phenotype (%) (HEK-293T; [2]): 7% | Total Cell Count (HEK-293T; [2]): 1619 | Population Apoptotic (%) (HEK-293T; [3]): 31% | Population Fragmented Nuclei (%) (HEK-293T; [3]): 13% | Population Healthy Nuclei (%) (HEK-293T; [3]): 50% | Population Hoechst High Intensity Objects (%) (HEK-293T; [3]): 10% | Population Membrane Permeable-Phenotype (%) (HEK-293T; [3]): 19% | Population Mitochondria Different-Phenotype (%) (HEK-293T; [3]): 16% | Population Mitotic Cells (%) (HEK-293T; [3]): 68% | Population Normal (%) (HEK-293T; [3]): 89% | Population Pyknosed Nuclei (%) (HEK-293T; [3]): 35% | Population Tubulin-Different-Phenotype (%) (HEK-293T; [3]): 61% | Total Cell Count (HEK-293T; [3]): 591 | Population Apoptotic (%) (HEK-293T; [4]): 14% | Population Fragmented Nuclei (%) (HEK-293T; [4]): 3% | Population Healthy Nuclei (%) (HEK-293T; [4]): 83% | Population Hoechst High Intensity Objects (%) (HEK-293T; [4]): 2% | Population Membrane Permeable-Phenotype (%) (HEK-293T; [4]): 11% | Population Mitochondria Different-Phenotype (%) (HEK-293T; [4]): 23% | Population Mitotic Cells (%) (HEK-293T; [4]): 85% | Population Normal (%) (HEK-293T; [4]): 97% | Population Pyknosed Nuclei (%) (HEK-293T; [4]): 12% | Population Tubulin-Different-Phenotype (%) (HEK-293T; [4]): 78% | Total Cell Count (HEK-293T; [4]): 1328 | Population Apoptotic (%) (HEK-293T; [5]): 31% | Population Fragmented Nuclei (%) (HEK-293T; [5]): 14% | Population Healthy Nuclei (%) (HEK-293T; [5]): 74% | Population Hoechst High Intensity Objects (%) (HEK-293T; [5]): 8% | Population Membrane Permeable-Phenotype (%) (HEK-293T; [5]): 7% | Population Mitochondria Different-Phenotype (%) (HEK-293T; [5]): 5% | Population Mitotic Cells (%) (HEK-293T; [5]): 68% | Population Normal (%) (HEK-293T; [5]): 91% | Population Pyknosed Nuclei (%) (HEK-293T; [5]): 11% | Population Tubulin-Different-Phenotype (%) (HEK-293T; [5]): 9% | Total Cell Count (HEK-293T; [5]): 612 | Population Apoptotic (%) (HEK-293T; [6]): 4% | Population Fragmented Nuclei (%) (HEK-293T; [6]): 26% | Population Healthy Nuclei (%) (HEK-293T; [6]): 71% | Population Hoechst High Intensity Objects (%) (HEK-293T; [6]): 2% | Population Membrane Permeable-Phenotype (%) (HEK-293T; [6]): 4% | Population Mitochondria Different-Phenotype (%) (HEK-293T; [6]): 2% | Population Mitotic Cells (%) (HEK-293T; [6]): 96% | Population Normal (%) (HEK-293T; [6]): 97% | Population Pyknosed Nuclei (%) (HEK-293T; [6]): 1% | Population Tubulin-Different-Phenotype (%) (HEK-293T; [6]): 8% | Total Cell Count (HEK-293T; [6]): 2811 | Population Apoptotic (%) (HEK-293T; [7]): 28% | Population Fragmented Nuclei (%) (HEK-293T; [7]): 12% | Population Healthy Nuclei (%) (HEK-293T; [7]): 59% | Population Hoechst High Intensity Objects (%) (HEK-293T; [7]): 8% | Population Membrane Permeable-Phenotype (%) (HEK-293T; [7]): 10% | Population Mitochondria Different-Phenotype (%) (HEK-293T; [7]): 17% | Population Mitotic Cells (%) (HEK-293T; [7]): 71% | Population Normal (%) (HEK-293T; [7]): 91% | Population Pyknosed Nuclei (%) (HEK-293T; [7]): 28% | Population Tubulin-Different-Phenotype (%) (HEK-293T; [7]): 72% | Total Cell Count (HEK-293T; [7]): 592 | Population Apoptotic (%) (HEK-293T; [8]): 11% | Population Fragmented Nuclei (%) (HEK-293T; [8]): 11% | Population Healthy Nuclei (%) (HEK-293T; [8]): 81% | Population Hoechst High Intensity Objects (%) (HEK-293T; [8]): 3% | Population Membrane Permeable-Phenotype (%) (HEK-293T; [8]): 12% | Population Mitochondria Different-Phenotype (%) (HEK-293T; [8]): 9% | Population Mitotic Cells (%) (HEK-293T; [8]): 88% | Population Normal (%) (HEK-293T; [8]): 96% | Population Pyknosed Nuclei (%) (HEK-293T; [8]): 6% | Population Tubulin-Different-Phenotype (%) (HEK-293T; [8]): 70% | Total Cell Count (HEK-293T; [8]): 1894
